pIC50: −log10 of the molar value. A value given as a limit tells only on which side of the number the result lay.

The target of one assay is Human immunodeficiency virus type 1 protease (Human immunodeficiency virus 1) (UniProt Q72874). The assay can be described thus: Inhibition of HIV-1 Protease. Also noted: concentration or dose not given beside the values. To be noted: concentration not given here. An outline of the steps: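 Continuous fluorometric cleavage of 2-(aminobenzoyl)-Thr-Ile-Nle-Phe(p-NO2)-Gln-ArgNH2 (Km = 37 μM); IC50 determined, with MVT-101 (Ac-Thr-Ile-Nle[CH2NH]Nle-Gln-ArgNH2) as positive control.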
Consider `CNC(=O)N(CC(C)C)C[C@H](O)[C@H](Cc1ccccc1)NC(=O)[C@H](CC(N)=O)NC(=O)OCc1ccccc1`, for which the inhibition (usually how much of the control response was suppressed) is < 50%. Same read-out and setting: with `CCCCNC(=O)N(C)C[C@H](O)[C@H](Cc1ccccc1)NC(=O)[C@H](CC(N)=O)NC(=O)OCc1ccccc1` the figure was < 50%. Same read-out and setting: as for `CNC(=O)N(C)C[C@H](O)[C@H](Cc1ccccc1)NC(=O)[C@H](CC(N)=O)NC(=O)OCc1ccccc1`, the figure is < 50%; as for `CCCCNC(=O)N(C)C[C@@H](O)[C@H](Cc1ccccc1)NC(=O)[C@H](CC(N)=O)NC(=O)OCc1ccccc1`, < 50%; as for `CNC(=O)N(C)C[C@@H](O)[C@H](Cc1ccccc1)NC(=O)[C@H](CC(N)=O)NC(=O)OCc1ccccc1`, < 50%. For `CCCCNC(=O)N(CC(C)C)C[C@H](O)[C@H](Cc1ccccc1)NC(=O)[C@H](CC(N)=O)NC(=O)OCc1ccccc1`, the inhibition is < 50%.

The next assay addresses T1, Human immunodeficiency virus type 1 protease (Human immunodeficiency virus 1, UniProt Q72874). As to the kind of experiment: Compounds were tested for their concentration to inhibit the HIV-1 Protease.
Conditions: not given
An outline of the steps:
(§1)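 Continuous fluorometric HIV-1 protease assay. Substrate 2-(aminobenzoyl)-Thr-Ile-Nle-Phe(p-NO₂)-Gln-ArgNH₂ (Km = 37 μM). MVT-101 (Ac-Thr-Ile-Nle[CH₂NH]Nle-Gln-ArgNH₂) served as positive control. IC₅₀ values were determined from inhibition of substrate cleavage; compounds giving under 50% inhibition at 10 μM were flagged.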
`CNC(=O)N(CC(C)C)C[C@@H](O)[C@H](Cc1ccccc1)NC(=O)[C@H](CC(N)=O)NC(=O)OCc1ccccc1`: the pIC50 (usually the IC50 on a negative log10 scale, so that one unit is a factor of ten) was 5.82.

Another assay addresses T1, Human immunodeficiency virus type 1 protease. As to the kind of experiment: Inhibition of HIV-1 Protease.
Conditions: not given
An outline of the steps: as §1
Molecule `C[C@@H](c1ccccc1)N(C[C@@H](O)[C@H](Cc1ccccc1)NC(=O)[C@H](CC(N)=O)NC(=O)OCc1ccccc1)C(=O)NC(C)(C)C` gave a pIC50 of 5.29.

As for `CC(C)(C)NC(=O)N(CC1CCCCC1)C[C@@H](O)[C@H](Cc1ccccc1)NC(=O)[C@H](CC(N)=O)NC(=O)c1ccc2ccccc2n1`, the pIC50 was 8.30. Same read-out and setting: with `CCCCNC(=O)N(CC(C)C)C[C@@H](O)[C@H](Cc1ccccc1)NC(=O)[C@H](CC(N)=O)NC(=O)OCc1ccccc1` the figure was 6.03. `CC(C)CN(C[C@@H](O)[C@H](Cc1ccccc1)NC(=O)[C@H](CC(N)=O)NC(=O)OCc1ccccc1)C(=O)NC(C)(C)C` had a pIC50 of 7.46.

For the molecule `C[C@H](c1ccccc1)N(C[C@@H](O)[C@H](Cc1ccccc1)NC(=O)[C@H](CC(N)=O)NC(=O)OCc1ccccc1)C(=O)NC(C)(C)C`, the negative-log IC50 (pIC50) was 5.19. Same read-out and setting: as for `CC(C)CN(C[C@@H](O)[C@H](Cc1ccccc1)NC(=O)[C@H](CC(N)=O)NC(=O)c1ccc2ccccc2n1)C(=O)NC(C)(C)C` [TELINAVIR], the figure is 8.22; as for `CC(C)CN(C[C@H](O)[C@H](Cc1ccccc1)NC(=O)[C@H](CC(N)=O)NC(=O)c1ccc2ccccc2n1)C(=O)NC(C)(C)C`, 5.00; as for `CC(C)(C)NC(=O)N(Cc1ccncc1)C[C@@H](O)[C@H](Cc1ccccc1)NC(=O)[C@H](CC(N)=O)NC(=O)c1ccc2ccccc2n1`, 7.72. Molecule `CC(C)(C)NC(=O)N(CC1CCCCC1)C[C@@H](O)[C@H](Cc1ccccc1)NC(=O)[C@H](CC(N)=O)NC(=O)OCc1ccccc1` gave a pIC50 of 7.54.

Molecule `CC(C)CN(C[C@H](O)[C@H](Cc1ccccc1)NC(=O)[C@H](CC(N)=O)NC(=O)OCc1ccccc1)C(=O)NC(C)(C)C` gave a pIC50 of 4.27.

The molecule `CCCNC(=O)N(CC(C)C)C[C@@H](O)[C@H](Cc1ccccc1)NC(=O)[C@H](CC(N)=O)NC(=O)OCc1ccccc1` showed a pIC50 of 6.29. `CC(C)(C)NC(=O)N(Cc1ccncc1)C[C@@H](O)[C@H](Cc1ccccc1)NC(=O)[C@H](CC(N)=O)NC(=O)OCc1ccccc1` gave a pIC50 of 6.98. The same measure, in the same setting: as for `CC(C)(C)NC(=O)N(Cc1ccccc1)C[C@@H](O)[C@H](Cc1ccccc1)NC(=O)[C@H](CC(N)=O)NC(=O)c1ccc2ccccc2n1`, the figure is 8.52; as for `CC(C)CCN(C[C@@H](O)[C@H](Cc1ccccc1)NC(=O)[C@H](CC(N)=O)NC(=O)c1ccc2ccccc2n1)C(=O)NC(C)(C)C`, 8.52. Still for that read-out and setting: as for `CCCCNC(=O)N(CC(C)C)C[C@@H](O)[C@H](Cc1ccccc1)NC(=O)[C@H](CC(N)=O)NC(=O)c1ccc2ccccc2n1`, the figure is 6.90; as for `CC(C)CN(C[C@@H](O)[C@H](Cc1ccccc1)NC(=O)[C@H](CC(N)=O)NC(=O)OCc1ccccc1)C(=O)NC(C)C`, 6.59; as for `CC(C)CCN(C[C@@H](O)[C@H](Cc1ccccc1)NC(=O)[C@H](CC(N)=O)NC(=O)OCc1ccccc1)C(=O)NC(C)(C)C`, 7.89. The same measure, in the same setting: as for `CC(C)(C)NC(=O)N(Cc1ccccc1)C[C@@H](O)[C@H](Cc1ccccc1)NC(=O)[C@H](CC(N)=O)NC(=O)OCc1ccccc1`, the figure is 7.72; as for `CCNC(=O)N(CC(C)C)C[C@@H](O)[C@H](Cc1ccccc1)NC(=O)[C@H](CC(N)=O)NC(=O)OCc1ccccc1`, 6.48; as for `CCCC[C@@H](CN[C@@H](CCCC)C(=O)N[C@@H](CCC(N)=O)C(=O)N[C@@H](CCCNC(=N)N)C(N)=O)NC(=O)[C@@H](NC(=O)[C@@H](NC(C)=O)[C@@H](C)O)[C@@H](C)CC`, 5.72.

The next assay deals with CEM (Homo sapiens). As to the kind of experiment: Toxic dose required for 50% in uninfected cells.
Conditions: not given
`CC(C)CN(C[C@@H](O)[C@H](Cc1ccccc1)NC(=O)[C@H](CC(N)=O)NC(=O)c1ccc2ccccc2n1)C(=O)NC(C)(C)C` [TELINAVIR] yielded a TD50 of 50 µM.

The molecule `CC(C)(C)NC(=O)N(Cc1ccncc1)C[C@@H](O)[C@H](Cc1ccccc1)NC(=O)[C@H](CC(N)=O)NC(=O)c1ccc2ccccc2n1` returned a TD50 of 300 µM.

`CC(C)(C)NC(=O)N(Cc1ccccc1)C[C@@H](O)[C@H](Cc1ccccc1)NC(=O)[C@H](CC(N)=O)NC(=O)c1ccc2ccccc2n1` yielded a TD50 of 700 µM. Still for that read-out and setting: with `CC(C)CCN(C[C@@H](O)[C@H](Cc1ccccc1)NC(=O)[C@H](CC(N)=O)NC(=O)c1ccc2ccccc2n1)C(=O)NC(C)(C)C` the figure was 50 µM.

Values taken from ChEMBL document CHEMBL1126824, “Discovery of a novel class of potent HIV-1 protease inhibitors containing the (R)-(hydroxyethyl)urea isostere” (J Med Chem, 1993).
